Measured values from ChEMBL document CHEMBL1130251, “Enzymatic properties of the unnatural beta-L-enantiomers of 2',3'-dideoxyadenosine and 2',3'-didehydro-2',3'-dideoxyadenosine” (J Med Chem, 1997).

What was measured:
[1] = Inhibitory activity against purine nucleoside phosphorylases from human blood and calf spleen; NS, NI/Ino=nonsubstrate, noninhibitor/inhibitor; type: tissue-based
Summary of the method: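 Purine nucleoside phosphorylase from calf spleen (0.18 unit·mL⁻¹) or human blood (9 units·mL⁻¹) at 37 °C in 50 mM phosphate pH 7.5. Substrate tests used 50 μM nucleoside. Inhibition used 40 μM inosine with 100 μM test compound. Reaction media were analysed by C-18 HPLC.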

[2] = molecular target: T1, Adenosine deaminase (Bos taurus) (UniProt P56658); test: Inhibitory activity against bovine adenosine deaminase; very weak substrate or inhibitor
T1 sequence (whole entry): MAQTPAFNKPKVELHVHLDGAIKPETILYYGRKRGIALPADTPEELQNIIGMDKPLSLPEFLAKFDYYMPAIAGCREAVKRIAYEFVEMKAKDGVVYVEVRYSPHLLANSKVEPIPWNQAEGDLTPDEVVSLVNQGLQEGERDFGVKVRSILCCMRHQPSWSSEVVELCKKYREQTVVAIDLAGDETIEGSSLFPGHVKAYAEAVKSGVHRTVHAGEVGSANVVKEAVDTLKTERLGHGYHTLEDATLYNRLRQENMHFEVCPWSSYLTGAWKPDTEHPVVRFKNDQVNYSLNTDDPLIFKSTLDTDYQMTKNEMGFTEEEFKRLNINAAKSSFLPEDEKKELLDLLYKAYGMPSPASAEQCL
Summary of the method: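 Adenosine deaminase (calf intestinal mucosa, type VIII) at 37 °C in 50 mM phosphate pH 7.5. Substrate tests used 20–80 μM nucleoside and 0.01–1 unit enzyme, with HPLC product analysis. Inhibition was read by UV spectrometry with adenosine 20–100 μM. Ki was taken from Lineweaver–Burk plots assuming competitive inhibition.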

[3] = tested on: Nc1ncnc2c1ncn2[C@H]1C=C[C@@H](CO)O1; test: Inhibitory activity against human deoxycytidine kinase
Summary of the method: (§1)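 Recombinant human deoxycytidine kinase (expressed in E. coli, purified) at 37 °C. Monophosphate formation measured by C-18 HPLC. Km and Vm from Lineweaver–Burk plots.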

[4] = tested on: Nc1ncnc2c1ncn2[C@H]1CC[C@@H](CO)O1; test: Inhibitory activity against Cytidine Kinase; summary of the method: as §1

Sequence of Deoxycytidine kinase (Homo sapiens), P27707 (P27707 whole entry): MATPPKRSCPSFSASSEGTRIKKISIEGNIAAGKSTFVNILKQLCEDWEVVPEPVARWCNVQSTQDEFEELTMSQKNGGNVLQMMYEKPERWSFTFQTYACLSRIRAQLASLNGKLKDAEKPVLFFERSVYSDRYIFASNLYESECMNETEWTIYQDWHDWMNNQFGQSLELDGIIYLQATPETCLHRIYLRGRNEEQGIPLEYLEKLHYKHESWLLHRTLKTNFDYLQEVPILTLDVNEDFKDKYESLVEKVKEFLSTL

Km [1] | inhibition [2] | Compound | Km [3] [µM] | Km [4] [µM]
NS, NI/Ino |  | Nc1ncnc2c1ncn2[C@H]1CC[C@@H](CO)O1 |  | 
NS, NI/Ino | very weak substrate or inhibitor | Nc1ncnc2c1ncn2[C@H]1C=C[C@@H](CO)O1 |  | 
 |  | Deoxycytidine kinase (Homo sapiens), P27707 | 620 | 220
